Measured values pooled from the literature.
Compare with care: the assays were run in different laboratories.
TRPC3: Short transient receptor potential channel 3 (TRPC3, Homo sapiens, UniProt Q13507)

SMILES	target	test	system	setting	measurement	result
COc1cc(-c2cncc3c2CN(C)Cc2cc(N4CCNCC4)ccc2-3)cc(OC)c1OC	Interferon-induced, double-stranded RNA-activated protein kinase (EIF2AK2, Homo sapiens, UniProt P19525)	enzyme activity, inhibitor	–	1 µM	remaining activity	102%
Cc1cc([C@@H](C)Nc2ccccc2C(=O)O)c2nc(N3CCC(F)(F)CC3)c(C#N)c(=O)n2c1	MAP kinase-interacting serine/threonine-protein kinase 2 (MKNK2, Homo sapiens, UniProt Q9HBH9)	binding, competition with immobilised ligand	–	10 µM	remaining binding	100%
CNc1ncc2c(/C=C/C(=O)N3CCC(OC)CC3)nn(Cc3cccc(C(F)(F)F)c3)c2n1	Tyrosine-protein kinase Fgr (FGR, Homo sapiens, UniProt P09769)	enzyme activity, inhibitor, radiometric	–	1 µM	remaining activity	90%
C=CC(=O)N1C[C@@H](n2nc(C#Cc3c(F)cc4c(ncn4C4CC4)c3F)c(C(N)=O)c2NC)C[C@@H]1COC	Serine/threonine-protein kinase 10 (STK10, Homo sapiens, UniProt O94804)	enzyme activity, inhibitor, mobility shift	–	1 µM	inhibition	64.6%
CCNC(=O)c1cnn(-c2ccc(-n3ccc(Cl)c(Cl)c3=O)cc2)c1C(F)(F)F	TRPC3	ion current, inhibitor, patch clamp	HEK293	10 µM	inhibition	95.7%
C=CC(=O)N1CCC(COCC(=O)N2CCN(c3nc(-c4cnc(N)nc4C(F)F)nc(N4CCOC[C@@H]4C)n3)CC2)CC1	Serine/threonine-protein kinase WNK4 (WNK4, Homo sapiens, UniProt Q96J92)	binding, competition with immobilised ligand	–	1 µM	remaining binding	46%
CCOC(=O)c1cnn(-c2ccc(NC(=O)C(Cl)=C(Cl)Cl)cc2)c1C(F)(F)F	TRPC3	ion current, inhibitor, patch clamp	HEK293	10 µM	inhibition	88.6%
COc1ccc(CNC(=O)c2cc3c(cc2[N+](=O)[O-])OCO3)cc1	Myeloperoxidase (MPO, Homo sapiens, UniProt P05164)	enzyme activity, inhibitor	–	5 µM	inhibition	> 50%
C=CC(=O)Nc1ccccc1C(=O)Nc1ccc(C#Cc2ccc(OC)cc2)nn1	Fibroblast growth factor receptor 1 (FGFR1, Homo sapiens, UniProt P11362)	enzyme activity, inhibitor, radiometric	–	1 µM	inhibition	3%
CCNC(=O)c1cn(-c2ccc(-n3ccc(Cl)c(Cl)c3=O)cc2)nc1C(F)(F)F	TRPC3	ion current, inhibitor, patch clamp	HEK293	10 µM	inhibition	> 90%
